According to ChEMBL document CHEMBL1165950, “Design and synthesis of new potent anticancer pyrazoles with high FLT3 kinase inhibitory selectivity” (Bioorg Med Chem, 2010):

Key:
Format in all cases: functional
UO-31 [1] = experiment: Cytotoxicity against human UO31 cells assessed as cell growth at 10 uM; conditions: read-out: Activity
Summary of the method: (§1)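 NCI-60 screen: cells grown in RPMI 1640 with 5% FBS and 2 mM L-glutamine, plated at 5000–40,000 cells/well according to doubling time, and preincubated 24 h at 37 °C, 5% CO2. The single 10 µM dose (DMSO stock) was added, then incubated 48 h. Cells were TCA-fixed and stained with 0.4% SRB, read at 515 nm, and growth % calculated against time-zero and control plates.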

NCI-H460 [2] = experiment: Cytotoxicity against human NCI-H460 cells assessed as cell growth at 0.001 uM after 48 hrs by sulforhodamine B assay; conditions: NCI-H460, 48 h, read-out: Activity
OVCAR-8 [3] = experiment: Cytotoxicity against human OVCAR8 cells assessed as cell growth at 10 uM after 48 hrs by sulforhodamine B assay; conditions: OVCAR-8, 48 h, read-out: Activity
A498 = experiment: Cytotoxicity against human A498 cells assessed as cell growth at 10 uM; conditions: read-out: Activity
Summary of the method: (§2)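 Single-dose NCI-60 screen at 10 µM. Cells were grown in RPMI 1640 with 5% FBS and 2 mM L-glutamine, then treated for 48 h at 37 °C. Protein was measured by SRB staining with absorbance at 515 nm. Percentage growth was recorded, and inhibition percentage was calculated as 100 minus growth percentage.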

SW-620 = experiment: Cytotoxicity against human SW620 cells assessed as cell growth at 0.001 uM after 48 hrs by sulforhodamine B assay; conditions: SW-620, 48 h, read-out: Activity
OVCAR-8 [4] = experiment: Cytotoxicity against human OVCAR8 cells assessed as cell growth at 100 nM after 48 hrs by sulforhodamine B assay; conditions: OVCAR-8, 48 h, read-out: Activity
CAKI-1 [5] = experiment: Cytotoxicity against human Caki1 cells assessed as cell growth at 10 uM; conditions: read-out: Activity; summary of the method: as §2
NCI-H460 [6] = experiment: Cytotoxicity against human NCI-H460 cells assessed as cell growth at 10 uM; conditions: read-out: Activity; summary of the method: as §1
LOX IMVI = experiment: Cytotoxicity against human LOXIMVI cells assessed as cell growth at 1 uM after 48 hrs by sulforhodamine B assay; conditions: read-out: Activity
OVCAR-8 [7] = experiment: Cytotoxicity against human OVCAR8 cells assessed as cell growth at 1 uM after 48 hrs by sulforhodamine B assay; conditions: OVCAR-8, 48 h, read-out: Activity
K562 = experiment: Cytotoxicity against human K562 cells assessed as cell growth at 100 nM after 48 hrs by sulforhodamine B assay; conditions: K562, 48 h, read-out: Activity
CAKI-1 [8] = experiment: Cytotoxicity against human Caki1 cells assessed as cell growth at 100 nM after 48 hrs by sulforhodamine B assay; conditions: CAKI-1, 48 h, read-out: Activity
UO-31 [9] = experiment: Cytotoxicity against human UO31 cells assessed as cell growth at 0.001 uM after 48 hrs by sulforhodamine B assay; conditions: UO-31, 48 h, read-out: Activity
[10] = Cytotoxicity against human Hs 578T cells assessed as cell growth at 0.01 uM after 48 hrs by sulforhodamine B assay; conditions: read-out: Activity
SK-MEL-5 = experiment: Growth inhibition of human SK-MEL-5 cells after 48 hrs by sulforhodamine B assay; conditions: SK-MEL-5, 48 h; for CC50: read-out: LC50 (the source's name)
Summary of the method: (§3)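 NCI 60-cell screen, five-dose mode. Cells grown in RPMI 1640 with 5% FBS and 2 mM L-glutamine and plated at 5000-40,000 cells/well according to doubling time. After 24 h preincubation, a Tz plate was TCA-fixed. Five concentrations (10-fold or 1/2 log dilutions) were applied for 48 h at 37 °C. SRB staining read at 515 nm. IC50 taken from [(Ti-Tz)/(C-Tz)]×100 = 50.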

NCI-H522 = experiment: Cytotoxicity against human NCI-H522 cells assessed as cell growth at 100 nM after 48 hrs by sulforhodamine B assay; conditions: NCI-H522, 48 h, read-out: Activity
CAKI-1 [11] = experiment: Growth inhibition of human Caki1 cells after 48 hrs by sulforhodamine B assay; conditions: CAKI-1, 48 h; for CC50: read-out: LC50 (the source's name)
Summary of the method: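 NCI five-dose SRB assay in RPMI 1640 with 5% FBS and 2 mM L-glutamine. Cells were preincubated 24 h, then exposed 48 h at 37 °C to five concentrations (10-fold or half-log serial dilutions from DMSO stocks). TCA fixation, SRB staining, and absorbance at 515 nm followed. IC50 was taken where [(Ti−Tz)/(C−Tz)]×100 = 50, with Tz as time-zero cell density.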

SK-MEL-28 = experiment: Cytotoxicity against human SK-MEL-28 cells assessed as cell growth at 0.01 uM after 48 hrs by sulforhodamine B assay; conditions: SK-MEL-28, 48 h, read-out: Activity
UACC-62 = experiment: Cytotoxicity against human UACC62 cells assessed as cell growth at 1 uM after 48 hrs by sulforhodamine B assay; conditions: UACC-62, 48 h, read-out: Activity
MDA-MB-468 [12] = experiment: Cytotoxicity against human MDA-MB-468 cells assessed as cell growth at 1 uM after 48 hrs by sulforhodamine B assay; conditions: MDA-MB-468, 48 h, read-out: Activity
RXF 393 = experiment: Cytotoxicity against human RXF393 cells assessed as cell growth at 0.01 uM after 48 hrs by sulforhodamine B assay; conditions: RXF 393, 48 h, read-out: Activity
786-0 = experiment: Cytotoxicity against human 786-0 cells assessed as cell growth at 1 uM after 48 hrs by sulforhodamine B assay; conditions: 786-0, 48 h, read-out: Activity
Summary of the method: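 NCI-60 five-dose screen. Cells were grown in RPMI 1640 with 5% FBS and 2 mM L-glutamine, plated at 5000–40,000 cells/well and preincubated for 24 h. Time-zero plates were TCA-fixed. DMSO-solubilized drug was added at five concentrations (10-fold or ½-log serial dilutions) for 48 h at 37 °C, 5% CO2. Cells were TCA-fixed, stained with 0.4% SRB and read at 515 nm. Percent growth used time-zero, control and test absorbances.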

TK-10 = experiment: Cytotoxicity against human TK10 cells assessed as cell growth at 10 uM after 48 hrs by sulforhodamine B assay; conditions: TK-10, 48 h, read-out: Activity
MDA-MB-468 [13] = experiment: Cytotoxicity against human MDA-MB-468 cells assessed as cell growth at 0.01 uM after 48 hrs by sulforhodamine B assay; conditions: MDA-MB-468, 48 h, read-out: Activity
KM12 = experiment: Growth inhibition of human KM12 cells after 48 hrs by sulforhodamine B assay; conditions: KM12, 48 h; for CC50: read-out: LC50 (the source's name); summary of the method: as §3
SK-OV-3 = experiment: Growth inhibition of human SKOV3 cells after 48 hrs by sulforhodamine B assay; conditions: SK-OV-3, 48 h; for CC50: read-out: LC50 (the source's name); summary of the method: as §3
MOLT-4 = experiment: Growth inhibition of human MOLT4 cells after 48 hrs by sulforhodamine B assay; conditions: MOLT-4, 48 h; summary of the method: as §3
T47D = experiment: Cytotoxicity against human T47D cells assessed as cell growth at 1 uM after 48 hrs by sulforhodamine B assay; conditions: read-out: Activity

Row | Structure (SMILES) | growth at 10 µM (UO-31 [1]) | growth at 0.001 µM (NCI-H460 [2]) | growth at 10 µM (OVCAR-8 [3]) | growth at 10 µM (A498) | growth at 0.001 µM (SW-620) | growth at 0.1 µM (OVCAR-8 [4]) | growth at 10 µM (CAKI-1 [5]) | growth at 10 µM (NCI-H460 [6]) | growth at 1 µM (LOX IMVI) | growth at 1 µM (OVCAR-8 [7]) | growth at 0.1 µM (K562) | growth at 0.1 µM (CAKI-1 [8]) | growth at 0.001 µM (UO-31 [9]) | growth at 0.01 µM [10] | GI50 (SK-MEL-5) | TGI (SK-MEL-5) | CC50 (SK-MEL-5) | growth at 0.1 µM (NCI-H522) | GI50 (CAKI-1 [11]) | TGI (CAKI-1 [11]) | also measured
1 | COc1cc(C)cc(-c2nn(CC#N)cc2-c2ccnc(-c3ccc(N(C)C)cc3)c2)c1 | 37.9% | 103% | -8% | 4.2% | 98% | 32% | 13.9% | 2.65% | 5% | 14% | 10% | 14% | 90% | 100% | 269 nM | 672 nM | 24000 nM | -39% | 345 nM | 18200 nM | CC50 (CAKI-1 [11]): > 100000 nM; growth at 0.01 µM (SK-MEL-28): 102%; growth at 1 µM (UACC-62): 12%; growth at 1 µM (MDA-MB-468 [12]): -55%; growth at 0.01 µM (RXF 393): 103%; growth at 1 µM (786-0): -8%; growth at 10 µM (TK-10): -3%; growth at 0.01 µM (MDA-MB-468 [13]): 74%; GI50 (KM12): 310 nM; TGI (KM12): 1620 nM; CC50 (KM12): 25500 nM; GI50 (SK-OV-3): 304 nM; TGI (SK-OV-3): 882 nM; CC50 (SK-OV-3): > 100000 nM; GI50 (MOLT-4): 626 nM; LC50 (MOLT-4): > 100000 nM; TGI (MOLT-4): > 100000 nM; growth at 1 µM (T47D): 10%
2 | Cc1cc(O)cc(-c2nn(CC#N)cc2-c2ccnc(-c3ccc(N(C)C)cc3)c2)c1 | 52.4% | 109% | -5% | 51.1% | 99% | 89% | 44.5% | 25.6% | 29% | 27% | 80% | 85% | 89% | 95% | 1990 nM | 5750 nM | 22900 nM | 75% | 2890 nM | 16400 nM | CC50 (CAKI-1 [11]): > 100000 nM; growth at 0.01 µM (SK-MEL-28): 94%; growth at 1 µM (UACC-62): 10%; growth at 1 µM (MDA-MB-468 [12]): -50%; growth at 0.01 µM (RXF 393): 104%; growth at 1 µM (786-0): 14%; growth at 10 µM (TK-10): -14%; growth at 0.01 µM (MDA-MB-468 [13]): 91%; GI50 (KM12): 1630 nM; TGI (KM12): 7660 nM; CC50 (KM12): 29200 nM; GI50 (SK-OV-3): 2850 nM; TGI (SK-OV-3): 8030 nM; CC50 (SK-OV-3): > 100000 nM; GI50 (MOLT-4): 3170 nM; LC50 (MOLT-4): > 100000 nM; TGI (MOLT-4): 46000 nM; growth at 1 µM (T47D): 5%
3 | COc1cc(C)cc(-c2c(-c3ccnc(-c4ccc(N(C)C)cc4)c3)cnn2CC#N)c1 | 22.1% | 93% | 8% | 21.3% | 105% | 11% | 15.9% | -5.33% | 12% | 12% | 7% | -21% | 83% | 58% | 39.4 nM | 309 nM | > 100000 nM | -47% | 36.9 nM | 89.3 nM | CC50 (CAKI-1 [11]): > 100000 nM; growth at 0.01 µM (SK-MEL-28): 20%; growth at 1 µM (UACC-62): 18%; growth at 1 µM (MDA-MB-468 [12]): -57%; growth at 0.01 µM (RXF 393): 84%; growth at 1 µM (786-0): 2%; growth at 10 µM (TK-10): 34%; growth at 0.01 µM (MDA-MB-468 [13]): -10%; GI50 (KM12): 47.5 nM; TGI (KM12): 264 nM; CC50 (KM12): > 100000 nM; GI50 (SK-OV-3): 504 nM; TGI (SK-OV-3): > 100000 nM; CC50 (SK-OV-3): > 100000 nM; GI50 (MOLT-4): 271 nM; LC50 (MOLT-4): > 100000 nM; growth at 1 µM (T47D): 19%
